The first experiment has as its target Bromodomain-containing protein 4 (Homo sapiens, UniProt O60885). In words: Inhibition of BRD4 bromodomain1 (unknown origin) using peptide histone H4 (SGRGACKGGACKGLGAC-KGGAACKRHGSGSK-biotin) as substrate incubated for 15 mins followed by substrate addition measured after 1 hr by alphascreen assay.
Settings: not given
For `CCS(=O)(=O)Nc1ccc(Oc2ccc(F)cc2F)c(-c2cn(C)c(=O)c3[nH]ccc23)c1` [MIVEBRESIB], the IC50 (in general, the concentration needed to halve the response being measured) amounted to 2.5 nM.

The molecule `Cc1noc(C)c1-c1ccc2c(c1)C(c1ccccc1)N(Cc1cn(CCOCCOCCOCCn3cc(CN4C(=O)Nc5ccc(-c6c(C)noc6C)cc5C4c4ccccc4)nn3)nn1)C(=O)N2` (configuration not stated) yielded an IC50 of less than 2.1 nM.

As to `Cc1noc(C)c1-c1ccc2c(c1)C(c1ccccc1)N(Cc1cn(CCCCCCn3cc(CN4C(=O)Nc5ccc(-c6c(C)noc6C)cc5C4c4ccccc4)nn3)nn1)C(=O)N2` (configuration not stated), the IC50 is less than 2.1 nM.

With `Cc1noc(C)c1-c1ccc2c(c1)C(c1ccccc1)N(Cc1cn(CCOCCn3cc(CN4C(=O)N(C)c5ccc(-c6c(C)noc6C)cc5C4c4ccccc4)nn3)nn1)C(=O)N2C` (configuration not stated), the IC50 came out at 4.2 nM.

The next experiment relates to BXPC-3. In words: Antiproliferation activity against human BxPC3 cells assessed as reduction in cell viability at 2.5 uM incubated for 48 hrs by MTT assay relative to control. Format: functional.
Settings: not given
Put shortly: (§1)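 Single-concentration screen at 2.5 μM against BxPc3 and Mia-capa2 pancreatic cancer cells. Read-out is percent growth inhibition.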
As to `CCS(=O)(=O)Nc1ccc(Oc2ccc(F)cc2F)c(-c2cn(C)c(=O)c3[nH]ccc23)c1` [MIVEBRESIB], the Activity is given as 36.8%.

Regarding `Cc1noc(C)c1-c1ccc2c(c1)C(c1ccccc1)N(Cc1cn(CCOCCOCCOCCn3cc(CN4C(=O)Nc5ccc(-c6c(C)noc6C)cc5C4c4ccccc4)nn3)nn1)C(=O)N2` (configuration not stated), the Activity amounted to 42.2%.

For `Cc1noc(C)c1-c1ccc2c(c1)C(c1ccccc1)N(Cc1cn(CCCCCCn3cc(CN4C(=O)Nc5ccc(-c6c(C)noc6C)cc5C4c4ccccc4)nn3)nn1)C(=O)N2` (configuration not stated), the Activity was 37.1%.

Turning to `Cc1noc(C)c1-c1ccc2c(c1)C(c1ccccc1)N(Cc1cn(CCOCCn3cc(CN4C(=O)N(C)c5ccc(-c6c(C)noc6C)cc5C4c4ccccc4)nn3)nn1)C(=O)N2C` (configuration not stated), the Activity is 23.2%.

In the next experiment the test system is MIA PaCa-2. In words: Antiproliferation activity against human MIAPaCa2 cells assessed as reduction in cell viability at 2.5 uM incubated for 48 hrs by MTT assay relative to control. Format: functional.
Settings: not given
In short, it runs like this:
as §1
`CCS(=O)(=O)Nc1ccc(Oc2ccc(F)cc2F)c(-c2cn(C)c(=O)c3[nH]ccc23)c1` [MIVEBRESIB]: the Activity was 64.3%.

Regarding `Cc1noc(C)c1-c1ccc2c(c1)C(c1ccccc1)N(Cc1cn(CCOCCOCCOCCn3cc(CN4C(=O)Nc5ccc(-c6c(C)noc6C)cc5C4c4ccccc4)nn3)nn1)C(=O)N2` (configuration not stated), the Activity is listed as 66.4%.

Take `Cc1noc(C)c1-c1ccc2c(c1)C(c1ccccc1)N(Cc1cn(CCCCCCn3cc(CN4C(=O)Nc5ccc(-c6c(C)noc6C)cc5C4c4ccccc4)nn3)nn1)C(=O)N2` (configuration not stated): the Activity worked out at 57.2%.

In the case of `Cc1noc(C)c1-c1ccc2c(c1)C(c1ccccc1)N(Cc1cn(CCOCCn3cc(CN4C(=O)N(C)c5ccc(-c6c(C)noc6C)cc5C4c4ccccc4)nn3)nn1)C(=O)N2C` (configuration not stated), the Activity was 64%.

The next experiment relates to HCT-116. In words: Antiproliferation activity against human HCT116 cells assessed as reduction in cell viability at 2 uM incubated for 48 hrs by MTT assay relative to control. Format: functional.
Settings: not given
In short, it runs like this: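 HCT116 colon cancer cells screened at a single 2.0 μM concentration. Read-out is percent growth inhibition.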
For orientation: Tetrazolium dyes change colour on reduction, which living cells bring about.
Take `CCS(=O)(=O)Nc1ccc(Oc2ccc(F)cc2F)c(-c2cn(C)c(=O)c3[nH]ccc23)c1` [MIVEBRESIB]: the Activity came to 69.5%.

Regarding `Cc1noc(C)c1-c1ccc2c(c1)C(c1ccccc1)N(Cc1cn(CCOCCOCCOCCn3cc(CN4C(=O)Nc5ccc(-c6c(C)noc6C)cc5C4c4ccccc4)nn3)nn1)C(=O)N2` (configuration not stated), the Activity came out at 60.4%.

Turning to `Cc1noc(C)c1-c1ccc2c(c1)C(c1ccccc1)N(Cc1cn(CCCCCCn3cc(CN4C(=O)Nc5ccc(-c6c(C)noc6C)cc5C4c4ccccc4)nn3)nn1)C(=O)N2` (configuration not stated), the Activity came to 60.1%.

Regarding `Cc1noc(C)c1-c1ccc2c(c1)C(c1ccccc1)N(Cc1cn(CCOCCn3cc(CN4C(=O)N(C)c5ccc(-c6c(C)noc6C)cc5C4c4ccccc4)nn3)nn1)C(=O)N2C` (configuration not stated), the Activity was found to be 49.6%.

The test system of another experiment is HCT-116. In words: Antiproliferation activity against human HCT116 cells assessed as reduction in cell viability incubated for 48 hrs by MTT assay. The settings on record: HCT-116, 48 h. Format: functional, cell-based. Put shortly: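 HCT116 cells treated across a concentration gradient. IC50 was taken from dose–response curves, reported as mean ± SD of at least three independent experiments.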
Regarding `CCS(=O)(=O)Nc1ccc(Oc2ccc(F)cc2F)c(-c2cn(C)c(=O)c3[nH]ccc23)c1` [MIVEBRESIB], the IC50 is 550 nM.
